Measurements published in ChEMBL document CHEMBL1154048, “Design, synthesis and pharmacological evaluation of new 1-[3-(4-arylpiperazin-1-yl)-2-hydroxy-propyl]-3,3-diphenylpyrrolidin-2-one derivatives with antiarrhythmic, antihypertensive, and alpha-adrenolytic activity” (Eur J Med Chem, 2009).

Legend:
Rattus norvegicus [1] = assay: Hypotensive activity in normotensive Wistar rat assessed as systolic blood pressure at 5 mg/kg, iv after 30 mins (Rvb=139 +/- 0.6 mmHg); assay type: functional, Artery
Rattus norvegicus [2] = assay: Hypotensive activity in normotensive Wistar rat assessed as systolic blood pressure at 5 mg/kg, iv after 60 mins (Rvb=139 +/- 0.6 mmHg); assay type: functional, Artery
Rattus norvegicus [3] = assay: Hypotensive activity in normotensive Wistar rat assessed as diastolic blood pressure at 5 mg/kg, iv after 5 mins (Rvb=120 +/- 1.7 mmHg); assay type: functional, Artery
Rattus norvegicus [4] = assay: Hypotensive activity in normotensive Wistar rat assessed as diastolic blood pressure at 5 mg/kg, iv after 10 mins (Rvb=120 +/- 1.7 mmHg); assay type: functional, Artery
Rattus norvegicus [5] = assay: Hypotensive activity in normotensive Wistar rat assessed as diastolic blood pressure at 5 mg/kg, iv after 20 mins (Rvb=120 +/- 1.7 mmHg); assay type: functional, Artery
Rattus norvegicus [6] = assay: Hypotensive activity in normotensive Wistar rat assessed as systolic blood pressure at 5 mg/kg, iv after 5 mins (Rvb=141.3 +/- 6.4 mmHg); assay type: functional, Artery
Rattus norvegicus [7] = assay: Hypotensive activity in normotensive Wistar rat assessed as systolic blood pressure at 5 mg/kg, iv after 20 mins (Rvb=141.3 +/- 6.4 mmHg); assay type: functional, Artery
Rattus norvegicus [8] = assay: Hypotensive activity in normotensive Wistar rat assessed as diastolic blood pressure at 5 mg/kg, iv after 5 mins (Rvb=126 +/- 4.6 mmHg); assay type: functional, Artery
Rattus norvegicus [9] = assay: Hypotensive activity in normotensive Wistar rat assessed as systolic blood pressure at 5 mg/kg, iv after 30 mins (Rvb=138 +/- 0.9 mmHg); assay type: functional, Artery
Rattus norvegicus [10] = assay: Hypotensive activity in normotensive Wistar rat assessed as systolic blood pressure at 5 mg/kg, iv after 60 mins (Rvb=138 +/- 0.9 mmHg); assay type: functional, Artery
Rattus norvegicus [11] = assay: Hypotensive activity in normotensive Wistar rat assessed as diastolic blood pressure at 5 mg/kg, iv after 10 mins (Rvb=119 +/- 1.2 mmHg); assay type: functional, Artery
Rattus norvegicus [12] = assay: Hypotensive activity in normotensive Wistar rat assessed as diastolic blood pressure at 2.5 mg/kg, iv after 5 mins (Rvb=107.2 +/- 7.3 mmHg); assay type: functional, Artery
Rattus norvegicus [13] = assay: Hypotensive activity in normotensive Wistar rat assessed as diastolic blood pressure at 2.5 mg/kg, iv after 20 mins (Rvb=107.2 +/- 7.3 mmHg); assay type: functional, Artery
Rattus norvegicus [14] = assay: Hypotensive activity in normotensive Wistar rat assessed as diastolic blood pressure at 2.5 mg/kg, iv after 60 mins (Rvb=107.2 +/- 7.3 mmHg); assay type: functional, Artery
Rattus norvegicus [15] = assay: Hypotensive activity in normotensive Wistar rat assessed as systolic blood pressure at 5 mg/kg, iv after 5 mins (Rvb=140.5 +/- 1.1 mmHg); assay type: functional, Artery
Rattus norvegicus [16] = assay: Hypotensive activity in normotensive Wistar rat assessed as systolic blood pressure at 5 mg/kg, iv after 10 mins (Rvb=140.5 +/- 1.1 mmHg); assay type: functional, Artery
Rattus norvegicus [17] = assay: Hypotensive activity in normotensive Wistar rat assessed as systolic blood pressure at 5 mg/kg, iv after 20 mins (Rvb=140.5 +/- 1.1 mmHg); assay type: functional, Artery
Rattus norvegicus [18] = assay: Hypotensive activity in normotensive Wistar rat assessed as systolic blood pressure at 5 mg/kg, iv after 30 mins (Rvb=140.5 +/- 1.1 mmHg); assay type: functional, Artery
Rattus norvegicus [19] = assay: Hypotensive activity in normotensive Wistar rat assessed as systolic blood pressure at 5 mg/kg, iv after 60 mins (Rvb=140.5 +/- 1.1 mmHg); assay type: functional, Artery
Rattus norvegicus [20] = assay: Hypotensive activity in normotensive Wistar rat assessed as diastolic blood pressure at 5 mg/kg, iv after 10 mins (Rvb=125.5 +/- 0.6 mmHg); assay type: functional, Artery
Rattus norvegicus [21] = assay: Hypotensive activity in normotensive Wistar rat assessed as diastolic blood pressure at 5 mg/kg, iv after 60 mins (Rvb=125.5 +/- 0.6 mmHg); assay type: functional, Artery
Guinea pig spleen α1B = Guinea pig spleen α1B (Cavia porcellus, UniProt H0WBQ9); assay: Antagonist activity at Alpha-1B adrenoceptor in guinea pig spleen assessed as inhibition of noradrenaline-induced contraction after 30 mins; assay type: functional, tissue-based; details: read-out: pA2 (converted)
Outline: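 Guinea-pig spleen strips equilibrated 100 min with repeated noradrenaline stimulation and washout. Two cumulative noradrenaline concentration–response curves were run 60 min apart, before and after a 30 min antagonist incubation, with propranolol present throughout to block β-adrenoceptors. Contraction was expressed as % of the first-curve maximum. EC50 was fitted by non-linear regression, and Schild analysis of concentration ratios gave pA2. n ≥ 5.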

Rattus norvegicus [22] = species on record: Rattus norvegicus; assay: Selectivity for rat cerebral cortex alpha1 adrenergic receptor over rat cerebral cortex alpha2 adrenergic receptor; assay type: tissue-based
Outline: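 Rat cerebral cortex membranes were prepared in 50 mM Tris–HCl pH 7.6, homogenized and spun twice at 20 000 g. Competition was against [3H]prazosin 0.2 nM (α1) or [3H]clonidine 2 nM (α2), with 7–8 concentrations from 10^-11 to 10^-4 M. Nonspecific binding was defined with phentolamine for the prazosin assay. After filtration, binding was read by scintillation counting in duplicate. Ki was calculated by Cheng–Prusoff, and selectivity was compared from the α1 and α2 Ki values.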

Rattus norvegicus [23] = assay: Hypotensive activity in normotensive Wistar rat assessed as systolic blood pressure at 5 mg/kg, iv after 60 mins (Rvb=142.5 +/- 3.6 mmHg); assay type: functional, Artery
Rattus norvegicus [24] = assay: Hypotensive activity in normotensive Wistar rat assessed as diastolic blood pressure at 5 mg/kg, iv after 5 mins (Rvb=127 +/- 8.1 mmHg); assay type: functional, Artery
Rattus norvegicus [25] = assay: Hypotensive activity in normotensive Wistar rat assessed as diastolic blood pressure at 5 mg/kg, iv after 20 mins (Rvb=127 +/- 8.1 mmHg); assay type: functional, Artery
Rattus norvegicus [26] = assay: Hypotensive activity in normotensive Wistar rat assessed as diastolic blood pressure at 5 mg/kg, iv after 60 mins (Rvb=127 +/- 8.1 mmHg); assay type: functional, Artery
[27] = tested on: Alpha-1B adrenergic receptor (Cavia porcellus); assay: Antagonist activity at Alpha-1B adrenoceptor in guinea pig spleen assessed as inhibition of noradrenaline-induced contraction after 30 mins

COc1ccccc1N1CCN(CC(O)CN2CCC(c3ccccc3)(c3ccccc3)C2=O)CC1.Cl.Cl (stereo not drawn)
Activity (Rattus norvegicus [1]): 116 mmHg
Activity (Rattus norvegicus [2]): 112 mmHg
Activity (Rattus norvegicus [3]): 109 mmHg
Activity (Rattus norvegicus [4]): 107.5 mmHg
Activity (Rattus norvegicus [5]): 104 mmHg

Cc1ccccc1N1CCN(CC(O)CN2CCC(c3ccccc3)(c3ccccc3)C2=O)CC1.Cl.Cl (stereo not drawn)
Activity (Rattus norvegicus [6]): 132.3 mmHg
Activity (Rattus norvegicus [7]): 136.3 mmHg
Activity (Rattus norvegicus [8]): 116.7 mmHg

Cl.Cl.O=C1N(CC(O)CN2CCN(c3ccccc3C(F)(F)F)CC2)CCC1(c1ccccc1)c1ccccc1 (stereo not drawn)
Activity (Rattus norvegicus [9]): 116 mmHg
Activity (Rattus norvegicus [10]): 111 mmHg
Activity (Rattus norvegicus [11]): 106.5 mmHg

COc1ccc(N2CCN(CC(O)CN3CCC(c4ccccc4)(c4ccccc4)C3=O)CC2)cc1.Cl.Cl (stereo not drawn)
Activity (Rattus norvegicus [12]): 107 mmHg
Activity (Rattus norvegicus [13]): 89.8 mmHg
Activity (Rattus norvegicus [14]): 88.2 mmHg

Cl.Cl.O=C1N(CC(O)CN2CCN(c3ccccc3)CC2)CCC1(c1ccccc1)c1ccccc1 (stereo not drawn)
Activity (Rattus norvegicus [15]): 135.5 mmHg
Activity (Rattus norvegicus [16]): 134.5 mmHg
Activity (Rattus norvegicus [17]): 135.5 mmHg
Activity (Rattus norvegicus [18]): 129 mmHg
Activity (Rattus norvegicus [19]): 126.5 mmHg
Activity (Rattus norvegicus [20]): 118.6 mmHg
Activity (Rattus norvegicus [21]): 109.5 mmHg

CCOc1ccccc1N1CCN(CC(O)CN2CCC(c3ccccc3)(c3ccccc3)C2=O)CC1.Cl.Cl (stereo not drawn)
Kb (Guinea pig spleen α1B): 281 nM
Selectivity ratio (Rattus norvegicus [22]): 10
Activity (Rattus norvegicus [23]): 114 mmHg
Activity (Rattus norvegicus [24]): 117 mmHg
Activity (Rattus norvegicus [25]): 98 mmHg
Activity (Rattus norvegicus [26]): 95.5 mmHg
Activity [27]: Dose-dependent effect
